Results published in ChEMBL document CHEMBL1150647, “New diarylheptanoids from the stems of Carpinus cordata” (J Nat Prod, 2002).
≈ marks a conversion by molar mass, not a printed value.

System: Radical scavenging activity
Assay: Antioxidant activity assessed as DPPH free radical scavenging activity after 30 mins
Type: functional
Outline: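 Test samples in EtOH mixed with 100 µM ethanolic DPPH and incubated at 37 °C for 30 min. Absorbance was read at 515 nm. Percent inhibition was calculated against an ethanol-treated control. IC50 is the sample concentration that scavenges 50% of DPPH radicals.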

| Compound | IC50 [µg/mL] |
| --- | --- |
| COC(=O)c1cc(O)c(O)c(O)c1 [GALLIC ACID METHYL ESTER] | 4.9 (≈ 26.6 µM) |
| COC(=O)c1cc(O)c(O)c(O[C@@H]2O[C@H](CO)[C@@H](O)[C@H](O)[C@H]2O)c1 | 4.6 (≈ 13.3 µM) |
| O=C(O[C@@H]1Cc2c(O)cc(O)cc2O[C@@H]1c1cc(O)c(O)c(O)c1)c1cc(O)c(O)c(O)c1 [EPIGALOCATECHIN GALLATE] | 2.7 (≈ 5.89 µM) |
| Oc1ccc(/C=C/c2cc(O)cc(O)c2)cc1 [RESVERATROL] | 16.2 (≈ 71 µM) |
| COC(=O)c1cc(O)c(O)c(O[C@@H]2O[C@H](COC(=O)c3cc(O)c(O)c(O)c3)[C@@H](O)[C@H](O)[C@H]2O)c1 | 4.9 (≈ 9.83 µM) |
| O=C1CC[C@H](O)Cc2ccc(O)c(c2)-c2cc(ccc2O)C[C@H]1O [CASUARINONDIOL] | > 100 |
| O=C1C[C@@H](O)[C@@H](O)Cc2ccc(O)c(c2)-c2cc(ccc2O)C[C@H]1O [CARPINONTRIOLS A] | > 100 |
| O=C1CCc2ccc(O)c(c2)-c2cc(ccc2O)C[C@H](O)[C@H](O)[C@H]1O [CARPINONTRIOL B] | 80.2 (≈ 233 µM) |
| COC(=O)c1cc(O)c(O[C@@H]2O[C@H](CO)[C@@H](O)[C@H](O)[C@H]2O)c(O)c1 | > 100 |
| Oc1cc(O)c2c(c1)O[C@H](c1ccc(O)c(O)c1)[C@@H](O)C2 [CIANIDANOL] | 2.7 (≈ 9.3 µM) |
